For assay [1], the target named is T1, ADC β-lactamase (Acinetobacter baumannii, UniProt Q6DRA1). Briefly: ESI-MS of intact ADC incubated with inhibitors. The note with it: 14 μM ADC, 15 min, inhibitor: enzyme 20:1; error ± 3 amu. In short, it runs like this:
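ADC-7 was expressed in E. coli BL21(DE3) from pET24a(+) with 0.2 mM IPTG at 37 °C for 4 hr. It was purified by preparative isoelectric focusing and gel-filtration FPLC. Incubations were run with and without test compound, then quenched with 0.1% TFA, desalted on C18 and kept on ice. Samples were diluted to 10 μM in 50% acetonitrile/0.1% TFA, nanospray-infused at 0.5 μl/min for 2 min on a Q-TOF, and spectra were deconvoluted.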

The next assay has as its system E. coli DH10B blaADC. The settings on record: E. coli DH10B harboring blaADC; previous data; cited from earlier work.
Assay [2] addresses T1, ADC β-lactamase. As to the kind of experiment: Ki in direct competition assays with ADC. Format: biochemical.
The target in assay [3] is T1, ADC β-lactamase. The note with it: obtained previously by same methodology; cited from earlier work.

Converted amounts (≈) assume the structure as drawn. “And” between values parts separate entries of the source, which are not always exact repeats. Equal entries are not always repeated. Where two headings read alike, the source gives them in different places.

For `C[C@@H](O)[C@H]1C(=O)N2C(C(=O)O)=C(S[C@@H]3CN[C@H](C(=O)Nc4cccc(C(=O)O)c4)C3)[C@H](C)[C@H]12` [Ertapenem], at ADC β-lactamase [1], the “Species observed in deconvoluted spectra” value was 41,069 amu and 41,112 amu; the “Δ difference from β-lactamase molecular weight” value (from here on “Δ difference”) is 431 amu and 474 amu. Besides, the MIC (as a rule, the lowest concentration found to suppress growth) with E. coli DH10B blaADC was 0.06 µg/mL (≈ 0.126 µM). For the same compound, affinity on ADC β-lactamase [2] was put at a Ki of 5.8 ± 0.2 µM.

For the compound `CC1(C)[C@H](C(=O)O)N2C(=O)C[C@H]2S1(=O)=O` [Sulbactam], the inhibition constant (Ki) (in general, the dissociation constant of the complex between target and ligand, obtained from inhibition or displacement) at ADC β-lactamase [3] was 109 ± 3 µM.

For the compound `C[C@]1(Cn2ccnn2)[C@H](C(=O)O)N2C(=O)C[C@H]2S1(=O)=O` [Tazobactam], the Ki at ADC β-lactamase [3] was 91 ± 21 µM.

Consider `O=C(O)[C@H]1/C(=C/CO)O[C@@H]2CC(=O)N21` [Clavulanate], for which the Ki at ADC β-lactamase [3] is 4280 µM.

Turning to `C[C@@H](O)[C@H]1C(=O)N2C(C(=O)O)=C(SCCN=CN)C[C@H]12` [Imipenem], on ADC β-lactamase [1], the “Species observed in deconvoluted spectra” value was 40,936 amu and 40,893 amu; the “Δ difference” value is 298 amu and 255 amu. Besides, the affinity on ADC β-lactamase [2], expressed as Ki, was 1.3 ± 0.1 µM.

As for `C[C@@H](O)[C@H]1C(=O)N2C(C(=O)O)=C(S[C@@H]3CN[C@H](C(=O)N(C)C)C3)[C@H](C)[C@H]12` [Meropenem], on ADC β-lactamase [1], the “Species observed in deconvoluted spectra” value was 41,021 amu and 40,979 amu; the “Δ difference” value is 383 amu and 341 amu. The MIC in the assay with E. coli DH10B blaADC is 0.06 µg/mL (≈ 0.156 µM). On ADC β-lactamase [2], this compound showed a Ki of 19 ± 2 µM.

With `C[C@@H](O)[C@H]1C(=O)N2C(C(=O)O)=C(S[C@@H]3CN[C@H](CNS(N)(=O)=O)C3)[C@H](C)[C@H]12` [Doripenem], on ADC β-lactamase [1], the “Species observed in deconvoluted spectra” value is 41,058 amu and 41,015 amu; the “Δ difference” value is 420 amu and 377 amu. The compound also registered a Ki on ADC β-lactamase [2] of 12.2 ± 0.4 µM.

Source of the values: PMC2810401 (Biochemistry, 2010).
